This note sets out measurements from ChEMBL document CHEMBL4396947, “Synthesis and characterization of novel isoform-selective IP6K1 inhibitors” (Bioorg Med Chem Lett, 2019).

The target in experiment [1] is Inositol hexakisphosphate kinase 2 (Homo sapiens, UniProt Q9UHH9). Description: Inhibition of IP6K2 (unknown origin) in presence of ATP at Km concentration by Cheng-Prusoff equation analysis. The method in brief: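 Purified IP6K isoforms run in the ADP-Glo Max kinase assay with 1 mM ATP. Measured IC50 values converted to Ki with the Cheng-Prusoff equation.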
Experiment [2] addresses Dual specificity mitogen-activated protein kinase kinase 1 (Homo sapiens) (UniProt Q02750). Description: Inhibition of full length recombinant human MEK1 assessed as residual activity at 10 uM using inactive MAPK2 as substrate incubated for 40 mins in presence of [gamma-33P]ATP at Km concentration by radiometric assay relative to control.
Experiment [3] concerns the target Mitogen-activated protein kinase kinase kinase 9 (Homo sapiens) (UniProt P80192). Briefly: Inhibition of recombinant human MLK1 (134 to 414 residues) assessed as residual activity at 10 uM using casein as substrate incubated for 40 mins in presence of [gamma-33P]ATP at Km concentration by radiometric assay relative to control.
The target of experiment [4] is Ribosomal protein S6 kinase alpha-4 (Homo sapiens) (UniProt O75676). Briefly: Inhibition of full length recombinant human MSK2 assessed as residual activity at 10 uM using GRPRTSSFAEGKK as substrate incubated for 40 mins in presence of [gamma-33P]ATP at Km concentration by radiometric assay relative to control.
The target of experiment [5] is Protein kinase C alpha type (Homo sapiens) (UniProt P17252). Briefly: Inhibition of recombinant full length human PKCalpha assessed as residual activity at 10 uM using histone H1 as substrate incubated for 40 mins in presence of [gamma-33P]ATP at Km concentration by radiometric assay relative to control.
Experiment [6] is filed under the species Homo sapiens. Description: Inhibition of recombinant full length human PI3K p110delta/p85alpha N253S mutant assessed as residual activity at 10 uM incubated for 40 mins in presence of [gamma-33P]ATP at Km concentration by radiometric assay relative to control.

By Ki is commonly meant a dissociation constant, usually derived from enzyme kinetics or from competition with a known ligand.

Sequence of Dual specificity mitogen-activated protein kinase kinase 1 (Homo sapiens) (Q02750 whole entry, the tested form may be a part): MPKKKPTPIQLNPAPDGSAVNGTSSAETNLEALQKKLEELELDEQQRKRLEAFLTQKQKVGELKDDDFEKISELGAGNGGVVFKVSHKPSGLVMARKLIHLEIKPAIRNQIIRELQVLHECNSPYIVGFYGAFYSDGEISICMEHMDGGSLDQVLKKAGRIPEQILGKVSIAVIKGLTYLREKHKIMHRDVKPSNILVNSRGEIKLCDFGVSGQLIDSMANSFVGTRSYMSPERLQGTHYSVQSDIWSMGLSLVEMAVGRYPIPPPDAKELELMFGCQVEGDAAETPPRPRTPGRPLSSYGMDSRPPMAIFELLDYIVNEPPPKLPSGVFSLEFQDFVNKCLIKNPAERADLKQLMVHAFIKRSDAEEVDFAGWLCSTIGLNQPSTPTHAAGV
Sequence of Inositol hexakisphosphate kinase 2 (Q9UHH9 whole entry, canonical isoform): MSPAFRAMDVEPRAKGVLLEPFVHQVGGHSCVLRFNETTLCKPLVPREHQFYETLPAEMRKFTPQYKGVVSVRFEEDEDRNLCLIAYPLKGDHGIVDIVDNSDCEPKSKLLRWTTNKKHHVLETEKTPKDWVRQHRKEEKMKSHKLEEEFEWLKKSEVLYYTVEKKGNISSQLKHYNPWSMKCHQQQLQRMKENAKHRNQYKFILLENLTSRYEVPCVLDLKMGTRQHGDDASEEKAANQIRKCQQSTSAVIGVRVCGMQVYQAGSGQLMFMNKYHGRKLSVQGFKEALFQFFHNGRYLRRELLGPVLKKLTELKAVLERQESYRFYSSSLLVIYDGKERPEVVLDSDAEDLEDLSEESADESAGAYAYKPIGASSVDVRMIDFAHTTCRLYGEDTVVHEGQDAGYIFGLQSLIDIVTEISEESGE
Sequence of Ribosomal protein S6 kinase alpha-4 (Homo sapiens) (O75676 whole entry, looked up): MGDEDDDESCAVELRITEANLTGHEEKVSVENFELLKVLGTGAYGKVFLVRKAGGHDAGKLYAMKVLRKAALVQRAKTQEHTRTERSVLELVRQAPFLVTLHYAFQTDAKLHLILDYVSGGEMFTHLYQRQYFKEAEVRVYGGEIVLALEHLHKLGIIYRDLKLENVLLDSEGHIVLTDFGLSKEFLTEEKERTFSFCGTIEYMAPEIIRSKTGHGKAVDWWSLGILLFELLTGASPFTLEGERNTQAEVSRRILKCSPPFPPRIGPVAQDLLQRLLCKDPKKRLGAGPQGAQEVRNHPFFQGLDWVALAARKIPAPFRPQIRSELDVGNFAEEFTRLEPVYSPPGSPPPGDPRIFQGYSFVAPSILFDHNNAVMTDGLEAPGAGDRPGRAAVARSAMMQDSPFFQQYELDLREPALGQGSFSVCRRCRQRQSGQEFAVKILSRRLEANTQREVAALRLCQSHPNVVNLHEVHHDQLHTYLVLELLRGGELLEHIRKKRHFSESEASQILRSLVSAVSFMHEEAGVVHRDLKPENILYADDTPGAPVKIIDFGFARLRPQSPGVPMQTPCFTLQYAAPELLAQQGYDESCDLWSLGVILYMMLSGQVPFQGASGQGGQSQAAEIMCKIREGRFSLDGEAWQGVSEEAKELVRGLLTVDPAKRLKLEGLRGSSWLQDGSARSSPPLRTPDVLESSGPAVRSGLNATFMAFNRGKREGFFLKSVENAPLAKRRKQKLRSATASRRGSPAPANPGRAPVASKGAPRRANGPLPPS
Sequence of Mitogen-activated protein kinase kinase kinase 9 (Homo sapiens) (P80192 whole entry, looked up, the tested form may be a part): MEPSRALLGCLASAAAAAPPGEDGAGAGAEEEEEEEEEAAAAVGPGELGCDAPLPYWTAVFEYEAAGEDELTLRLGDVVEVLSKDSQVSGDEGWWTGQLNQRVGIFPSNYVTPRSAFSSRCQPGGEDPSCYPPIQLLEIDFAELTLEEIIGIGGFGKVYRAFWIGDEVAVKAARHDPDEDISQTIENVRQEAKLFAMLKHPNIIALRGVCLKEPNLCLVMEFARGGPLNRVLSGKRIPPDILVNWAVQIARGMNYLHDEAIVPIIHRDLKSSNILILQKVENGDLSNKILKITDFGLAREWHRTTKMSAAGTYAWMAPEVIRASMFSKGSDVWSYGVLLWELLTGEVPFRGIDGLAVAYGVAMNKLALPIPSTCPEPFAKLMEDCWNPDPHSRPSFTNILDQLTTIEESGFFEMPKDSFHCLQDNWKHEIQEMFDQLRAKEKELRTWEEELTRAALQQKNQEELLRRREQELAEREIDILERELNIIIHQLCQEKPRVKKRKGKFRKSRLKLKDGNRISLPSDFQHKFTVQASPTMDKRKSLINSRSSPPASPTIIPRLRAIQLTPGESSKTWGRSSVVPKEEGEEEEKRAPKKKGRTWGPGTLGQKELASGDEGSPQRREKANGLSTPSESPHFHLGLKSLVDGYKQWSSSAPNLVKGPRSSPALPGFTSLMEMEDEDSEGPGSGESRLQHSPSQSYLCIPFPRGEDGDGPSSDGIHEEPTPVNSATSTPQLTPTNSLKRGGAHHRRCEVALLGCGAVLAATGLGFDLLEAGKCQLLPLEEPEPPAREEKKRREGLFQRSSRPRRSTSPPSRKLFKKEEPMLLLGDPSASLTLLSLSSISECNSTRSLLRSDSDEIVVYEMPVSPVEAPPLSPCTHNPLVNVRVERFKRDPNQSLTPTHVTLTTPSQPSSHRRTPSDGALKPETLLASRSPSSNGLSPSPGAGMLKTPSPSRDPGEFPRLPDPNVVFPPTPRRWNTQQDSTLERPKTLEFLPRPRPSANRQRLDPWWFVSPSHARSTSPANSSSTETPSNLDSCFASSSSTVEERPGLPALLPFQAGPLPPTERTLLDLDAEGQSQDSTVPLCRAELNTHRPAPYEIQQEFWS

`COc1ccc2c(CCNc3nc(NCc4ccc(=O)[nH]c4)c4nc[nH]c4n3)c[nH]c2c1`: the Ki in experiment [1] came to 4.88 µM. Besides, the Activity in experiment [2] came to 11%; in experiment [3], 24%; in experiment [4], 96%; in experiment [5], 86%; in experiment [6], 95%.
